Measurements from different studies.
Compare with care: the assays were run in different laboratories.
Target: Serine/threonine-protein kinase PknB (pknB, Mycobacterium tuberculosis, UniProt P9WI81)

Compound	test	conditions	remaining binding [%]
F[C@@H]1CCN(c2nccc(-c3cnn4ncccc34)n2)C1	binding	1 µM	100
COc1cnc(Nc2cccc(S(N)(=O)=O)c2)nc1N1CCN(c2ccccc2)C(=O)C1	binding, competition with immobilised ligand	1 µM	86
O=C(Nc1cccnn1)N1CCC(=Cc2cccc(Oc3ccc(C(F)(F)F)cn3)c2)CC1	cell-free assay, competition with immobilised ligand	1 µM	95
N[C@H]1CCN(c2nccc(-c3cnn4ncccc34)n2)C1	binding	1 µM	98
COc1cnc(Nc2cccc(S(N)(=O)=O)c2)nc1N1CCN(c2ccccc2)CC1	binding, competition with immobilised ligand	1 µM	99
C[C@@H]1CCN(c2nccc(-c3cnn4ncccc34)n2)C1	binding	1 µM	100
COc1ccc2c(c1)O[C@@H](c1ccc(OC)c(OC)c1)C[C@H]2NC(=O)C1(c2ccc3c(c2)OC(F)(F)O3)CC1	cell-free assay, competition with immobilised ligand	1 µM	85
O=C(NCC1CCOCC1)c1n[nH]cc1NC(=O)c1c(F)cccc1F	binding, competition with immobilised ligand	1 µM	99
C=CC(=O)N1CCC(C(=O)NCC(=O)N2CCN(c3nc(-c4cnc(N)nc4C(F)F)nc(N4CCOCC4)n3)CC2)CC1	binding, competition with immobilised ligand	1 µM	67
CCN1CCN(Cc2ccc(C(=O)Nc3ccc(C)c(Oc4ccc5c(c4)CC(=O)N5)c3)cc2C(F)(F)F)CC1	binding, competition with immobilised ligand	1 µM	100
C[C@@H](c1ccc(-n2cnc3c(N)ncnc32)cc1)N1CCc2nn(C)c(Cc3ccccc3)c2C1=O	binding, competition with immobilised ligand	0.1 µM	96
CS(=O)(=O)N1CCCC(NC(=O)[C@H](CCC2CCCCC2)NC(=O)c2ccc(CNc3ncnc4c3nnn4-c3ccccc3)cc2)C1 (stereo partly drawn)	cell-free assay, competition with immobilised ligand	0.1 µM	90
c1cnn2ncc(-c3ccnc(N4CCC45COC5)n3)c2c1	binding	1 µM	79
O=C(NCCCC1CCCCC1)c1ccc(CNC(=O)c2cnn(-c3ccccc3)c2C(F)(F)F)cc1	cell-free assay, competition with immobilised ligand	0.1 µM	100
CN(C)c1ncc(F)c(-c2cnn3ncccc23)n1	binding	1 µM	87
